According to ChEMBL document CHEMBL1275265, “Synthesis and biological evaluation of N-antipyrine-4-substituted amino-3-chloromaleimide derivatives” (Eur J Med Chem, 2010):
≈ marks a conversion by molar mass, not a printed value. Calls of active or inactive are those of the source. The calls are words filed in the database; no cut-off is given here.

How the values were obtained:
Mus musculus [1] = assay: Antinociceptive activity in ip dosed Swiss mouse assessed as inhibition of acetic acid-induced abdominal contraction administered 30 mins before acetic acid challenge measured after 20 mins; assay type: functional; conditions: Abdominal cavity, read-out: ID50 (the source's name)
Method in brief: (§1)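 Writhing dose-response in mice: compounds at 0.1–10 mg/kg and standard drugs at 10–100 mg/kg, i.p. in Tween 80/saline, 30 min before i.p. 0.6% acetic acid. Constrictions and stretches were counted for 20 min at 20–22 °C, with six to eight animals per group. ID50 (dose halving the response versus control) was given as geometric mean with 95% confidence limits.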

[2] = Toxicity in Artemia salina assessed as mortality after 24 hrs; assay type: organism-based; conditions: in vivo
Method in brief: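 Artemia salina hatched at pH 9.0 (Na2CO3), 25 °C, strong aeration, continuous light (2000 Lux). Phototropic nauplii were collected about 12 h after hatching, and groups of 10 were exposed per well to various compound concentrations for 24 h. Survivors were counted and % deaths calculated.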

Mus musculus [3] = assay: Antinociceptive activity in Swiss mouse assessed as inhibition of acetic acid-induced writhing at 10 mg/kg, ip administered 30 mins before acetic acid challenge measured after 20 mins relative to control; assay type: functional; conditions: route intraperitoneal
Method in brief: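 Mice were given 10 mg/kg i.p. in Tween 80/0.9% NaCl (Tween ≤5%) 30 min before i.p. 0.6% acetic acid, at 20–22 °C. Abdominal constrictions plus hind-limb stretching were counted cumulatively over 20 min in individual funnels. Groups of six, randomized and blinded. Inhibition was calculated versus vehicle controls (10 ml/kg i.p.); ANOVA with Dunnett's test.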

[4] = system: Trichophyton mentagrophytes; assay: Antifungal activity against Trichophyton mentagrophytes ATCC 9972 by agar dilution method; assay type: functional
Method in brief: (§2)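 Filamentous fungi (hyalohyphomycetes, dermatophytes) were grown on SDA. Spore suspensions were set to 1.0–5.0 × 10^6 spores/mL by hemocytometer count. 1 µL was inoculated onto 1 mL SDA slants holding compound at 10–100 µg/mL (two-fold DMSO dilutions, final DMSO ≤2%), then incubated at 28–30 °C. Drug-free blank and ketoconazole control included; repeated three times; MIC determined.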

[5] = system: Staphylococcus saprophyticus; assay: Antibacterial activity against Staphylococcus saprophyticus ATCC 35552 at < 100 ug/mL by agar dilution method; assay type: functional, organism-based
Method in brief: (§3)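 Agar dilution on 1 mL Mueller-Hinton agar slants. Compounds were serially two-fold diluted in DMSO (final DMSO ≤2%) to give 10–100 µg/mL in the medium. Bacteria were grown on MHA at 35 °C for 24 h, suspended in 0.86% saline at 1.5 × 10^8 cell/mL (0.5 McFarland), and 1 µL was added per slant. Slants were incubated at 35 °C. Drug-free blank included; each assay run three times; MIC recorded.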

Mus musculus [6] = assay: Antinociceptive activity in Swiss mouse assessed as inhibition of formalin-induced paw licking activity at 10 mg/kg, ip administered 30 mins before formalin challenge measured after 5 mins; assay type: functional; conditions: route intraperitoneal
Method in brief: (§4)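 Formalin test in mice pretreated i.p. with vehicle or 10 mg/kg test agent 30 min before formalin injection. Animals were acclimatized 5 min in a glass cylinder with an angled mirror. Licking time was recorded for the early phase (0–5 min) and the late phase (15–30 min) after formalin. Values are mean ± S.E.M.; ANOVA with Dunnett's test.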

Aspergillus niger = assay: Antifungal activity against Aspergillus niger ATCC 9092 by agar dilution method; assay type: functional, organism-based; method in brief: as §2
Candida albicans = assay: Antifungal activity against Candida albicans ATCC 10231 by agar dilution method; assay type: functional, organism-based
Method in brief: (§5)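 Yeasts were grown on Sabouraud dextrose agar and adjusted to 1.0–5.0 × 10^6 cell/mL (0.5 McFarland). Agar dilution used 1 mL SDA slants holding two-fold DMSO dilutions of compound at 10–100 µg/mL, with final DMSO ≤2%. 1 µL of inoculum was added per slant, then incubated at 35 °C. Drug-free blank and ketoconazole positive control included; triplicate runs; MIC read.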

Cryptococcus neoformans = assay: Antifungal activity against Cryptococcus neoformans ATCC 32264 by agar dilution method; assay type: functional; method in brief: as §5
Staphylococcus aureus = assay: Antibacterial activity against Staphylococcus aureus ATCC 6538P at < 100 ug/mL by agar dilution method; assay type: functional, organism-based; method in brief: as §3
Bacillus cereus = assay: Antibacterial activity against Bacillus cereus ATCC 14579 at < 100 ug/mL by agar dilution method; assay type: functional; method in brief: as §3
Trichophyton rubrum = assay: Antifungal activity against Trichophyton rubrum C137 by agar dilution method; assay type: functional; method in brief: as §2
Aspergillus fumigatus = assay: Antifungal activity against Aspergillus fumigatus ATCC 26934 by agar dilution method; assay type: functional; method in brief: as §2
Microsporum canis = assay: Antifungal activity against Microsporum canis C112 by agar dilution method; assay type: functional, organism-based; method in brief: as §2
Nannizzia gypsea = assay: Antifungal activity against Microsporum gypseum C115 by agar dilution method; assay type: functional; method in brief: as §2
Escherichia coli = assay: Antibacterial activity against Escherichia coli ATCC 11775 at < 100 ug/mL by agar dilution method; assay type: functional, organism-based; method in brief: as §3
Bacillus subtilis = assay: Antibacterial activity against Bacillus subtilis ATCC 23858 at < 100 ug/mL by agar dilution method; assay type: functional, organism-based; method in brief: as §3
Pichia kudriavzevii = assay: Antifungal activity against Candida krusei ATCC 6582 by agar dilution method; assay type: functional, organism-based; method in brief: as §5
Mus musculus [7] = assay: Ratio of metamizole ID50 to compound ID50 for inhibition of acetic acid-induced abdominal contraction in ip dosed Swiss mouse; assay type: functional, Abdominal cavity
Streptococcus agalactiae = assay: Antibacterial activity against Streptococcus agalactiae ATCC 13813 at < 100 ug/mL by agar dilution method; assay type: functional; method in brief: as §3
Salmonella typhimurium = assay: Antibacterial activity against Salmonella Typhimurium ATCC 14028 at < 100 ug/mL by agar dilution method; assay type: functional, organism-based; conditions: Salmonella enterica subsp. enterica serovar Typhimurium; method in brief: as §3
Proteus mirabilis = assay: Antibacterial activity against Proteus mirabilis ATCC 25933 at < 100 ug/mL by agar dilution method; assay type: functional, organism-based; method in brief: as §3
Aspergillus flavus = assay: Antifungal activity against Aspergillus flavus ATCC 9170 by agar dilution method; assay type: functional, organism-based; method in brief: as §2
Mus musculus [8] = assay: Antinociceptive activity in Swiss mouse assessed as inhibition of acetic acid-induced abdominal contraction at 0.1 to 100 mg/kg, ip administered 30 mins before acetic acid challenge measured after 20 mins relative to control; assay type: functional, Abdominal cavity; conditions: dose mg/kg 0.1-100; route intraperitoneal; method in brief: as §1
Rhizopus = assay: Antifungal activity against Rhizopus CL35 by agar dilution method; assay type: functional; method in brief: as §2
Mus musculus [9] = assay: Antinociceptive activity in Swiss mouse assessed as inhibition of formalin-induced paw licking activity at 10 mg/kg, ip administered 30 mins before formalin challenge measured after 15 to 30 mins; assay type: functional; conditions: route intraperitoneal; method in brief: as §4
Mus musculus [10] = assay: Ratio of acetyl salicylic acid ID50 to compound ID50 for inhibition of acetic acid-induced abdominal contraction in ip dosed Swiss mouse; assay type: functional, Abdominal cavity
Enterobacter cloacae = assay: Antibacterial activity against Enterobacter cloacae ATCC 35030 at < 100 ug/mL by agar dilution method; assay type: functional, organism-based; method in brief: as §3
Pseudomonas aeruginosa = assay: Antibacterial activity against Pseudomonas aeruginosa ATCC 27853 at < 100 ug/mL by agar dilution method; assay type: functional, organism-based; method in brief: as §3

Compound	LC50 at 24 h [2] [µg/mL]	inhibition in vivo at 10 mg/kg (Mus musculus [3]) [%]	MIC [4] [µg/mL]	Activity [5]	Activity (Aspergillus niger)	Activity (Candida albicans)	MIC (Cryptococcus neoformans) [µg/mL]	Activity (Staphylococcus aureus)	Activity (Bacillus cereus)	MIC (Trichophyton rubrum) [µg/mL]	MIC (Aspergillus fumigatus) [µg/mL]	Activity (Microsporum canis)	MIC (Nannizzia gypsea) [µg/mL]	Activity (Escherichia coli)	Activity (Bacillus subtilis)	Activity (Streptococcus agalactiae)	Activity (Salmonella typhimurium)	Activity (Proteus mirabilis)	Activity (Enterobacter cloacae)	Activity (Pseudomonas aeruginosa)	other results
Cc1c(N2C(=O)C(Cl)=C(Nc3ccc(F)cc3)C2=O)c(=O)n(-c2ccccc2)n1C	> 1000	93.2	> 100	inactive	Active	Active	> 100	inactive	inactive	> 100	> 100	Active	100 (≈ 234 µM)	inactive	inactive	inactive	inactive	inactive	inactive	inactive	ED50 (Mus musculus [1]): 0.73 µmol/kg; inhibition in vivo at 10 mg/kg (Mus musculus [6]): 28.9%; Activity (Pichia kudriavzevii): Active; Ratio (Mus musculus [7]): 222; Activity (Aspergillus flavus): Active; inhibition (INH) (Mus musculus [8]): 96.7%; MIC (Rhizopus): > 100 µg/mL; inhibition in vivo at 10 mg/kg (Mus musculus [9]): 4.5%; Ratio (Mus musculus [10]): 182
Cc1c(N2C(=O)C(Cl)=C(Nc3ccc(Cl)c(Cl)c3)C2=O)c(=O)n(-c2ccccc2)n1C	> 1000	75	> 100	inactive	Active	Active	> 100	inactive	inactive	> 100	> 100	Active	100 (≈ 209 µM)	inactive	inactive	inactive	inactive	inactive	inactive	inactive	Activity (Pichia kudriavzevii): Active; Activity (Aspergillus flavus): Active; MIC (Rhizopus): 80 µg/mL (≈ 167 µM)
Cc1c(N2C(=O)C(Cl)=C(Nc3ccccc3)C2=O)c(=O)n(-c2ccccc2)n1C	> 1000	71.6	> 100	inactive	Active	Active	> 100	inactive	inactive	> 100	> 100	Active	> 100	inactive	inactive	inactive	inactive	inactive	inactive	inactive	Activity (Pichia kudriavzevii): Active; Activity (Aspergillus flavus): Active; MIC (Rhizopus): 80 µg/mL (≈ 196 µM)
Cc1c(N2C(=O)C(Cl)=C(Nc3ccc(Br)cc3)C2=O)c(=O)n(-c2ccccc2)n1C	> 1000	97.5	> 100	inactive	Active	Active	> 100	inactive	inactive	> 100	> 100	Active	> 100	inactive	inactive	inactive	inactive	inactive	inactive	inactive	ED50 (Mus musculus [1]): 0.57 µmol/kg; inhibition in vivo at 10 mg/kg (Mus musculus [6]): 11.4%; Activity (Pichia kudriavzevii): Active; Ratio (Mus musculus [7]): 284; Activity (Aspergillus flavus): Active; inhibition (INH) (Mus musculus [8]): 97.5%; MIC (Rhizopus): 100 µg/mL (≈ 205 µM); inhibition in vivo at 10 mg/kg (Mus musculus [9]): 22.5%; Ratio (Mus musculus [10]): 233
Cc1c(N2C(=O)C(Cl)=C(NCc3ccccc3)C2=O)c(=O)n(-c2ccccc2)n1C	> 1000	35.4	100 (≈ 236 µM)	inactive	Active	Active	40 (≈ 94.6 µM)	inactive	inactive	100 (≈ 236 µM)	100 (≈ 236 µM)	Active	> 100	inactive	inactive	inactive	inactive	inactive	inactive	inactive	Activity (Pichia kudriavzevii): Active; Activity (Aspergillus flavus): Active; MIC (Rhizopus): > 100 µg/mL
CC(=O)Oc1ccccc1C(=O)O [ASPIRIN]		35																			inhibition in vivo at 10 mg/kg (Mus musculus [6]): 16%; inhibition (INH) (Mus musculus [8]): 83%; inhibition in vivo at 10 mg/kg (Mus musculus [9]): 45%
CCc1ccc(NC2=C(Cl)C(=O)N(c3c(C)n(C)n(-c4ccccc4)c3=O)C2=O)cc1	> 1000	49.5	> 100	inactive	Active	Active	> 100	inactive	inactive	> 100	> 100	Active	100 (≈ 229 µM)	inactive	inactive	inactive	inactive	inactive	inactive	inactive	Activity (Pichia kudriavzevii): Active; Activity (Aspergillus flavus): Active; MIC (Rhizopus): > 100 µg/mL
Cc1c(N2C(=O)C(Cl)=C(Nc3ccc(Cl)cc3)C2=O)c(=O)n(-c2ccccc2)n1C	> 1000	97.4		inactive				inactive	inactive					inactive	inactive	inactive	inactive	inactive	inactive	inactive	ED50 (Mus musculus [1]): 4.05 µmol/kg; inhibition in vivo at 10 mg/kg (Mus musculus [6]): 28.2%; inhibition (INH) (Mus musculus [8]): 97.4%; inhibition in vivo at 10 mg/kg (Mus musculus [9]): 29.3%; Ratio (Mus musculus [10]): 33
